TNAP act hiacc: increases human TNAP activity under high phosphate acceptor concentration; 200,000 tested, under 10 active; activation factor at 20 µM; purified TNAP, CDP-star luminescence, 1 M DEA, 30 min; hits give high values; 0 = EDTA background, 1 = DMSO-only activity;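 active = activation factor at least 2 at 20 µM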
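Measured by: Luminescent substrate turnover signal | Test system: Human TNAP | Input: TNAP 1/800 final | Dosing: 20 µM single point | Schedule: 30 min, room temperature | Controls: EDTA wells as negative control, DMSO wells as positive control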
ABCB6 inh MLPCN: inhibitors of human ABC transporter ABCB6; K562-ABCB6 porphyrin accumulation, flow cytometry, 1 h; hits give low values; Q9NP58; fluorescence ratio to DMSO, % at 10 µM; hit rate 0.19% among 360,000;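 active = fluorescence ratio to DMSO below 75%, the collection mean minus 3 SD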;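 also: signal is porphyrin accumulated inside mitochondria; 100% equals median channel fluorescence of DMSO control wells; lower ratio means ABCB6 inhibition with less porphyrin fluorescence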
Target sequence (Q9NP58 whole entry, looked up): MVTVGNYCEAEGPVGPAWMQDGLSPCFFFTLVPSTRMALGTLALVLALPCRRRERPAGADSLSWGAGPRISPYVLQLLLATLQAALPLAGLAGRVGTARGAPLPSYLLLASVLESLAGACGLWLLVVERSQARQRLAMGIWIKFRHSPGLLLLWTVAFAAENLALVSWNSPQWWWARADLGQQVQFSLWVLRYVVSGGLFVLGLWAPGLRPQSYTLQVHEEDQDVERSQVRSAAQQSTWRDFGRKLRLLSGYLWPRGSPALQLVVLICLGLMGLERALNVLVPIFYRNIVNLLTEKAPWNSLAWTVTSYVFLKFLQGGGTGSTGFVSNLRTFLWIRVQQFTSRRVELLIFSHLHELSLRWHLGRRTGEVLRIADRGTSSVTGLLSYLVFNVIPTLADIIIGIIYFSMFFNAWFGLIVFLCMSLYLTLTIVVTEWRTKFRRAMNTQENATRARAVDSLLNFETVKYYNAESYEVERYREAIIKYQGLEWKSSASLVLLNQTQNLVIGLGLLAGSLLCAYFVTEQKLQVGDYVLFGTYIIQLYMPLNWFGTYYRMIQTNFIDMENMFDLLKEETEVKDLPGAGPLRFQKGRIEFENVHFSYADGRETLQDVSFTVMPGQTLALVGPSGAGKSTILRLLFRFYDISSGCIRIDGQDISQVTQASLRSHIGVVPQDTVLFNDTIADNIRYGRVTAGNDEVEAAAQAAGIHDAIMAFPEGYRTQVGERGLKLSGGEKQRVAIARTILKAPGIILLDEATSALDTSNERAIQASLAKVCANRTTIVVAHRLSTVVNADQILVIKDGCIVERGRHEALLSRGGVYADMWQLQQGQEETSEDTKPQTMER
CHT allo act: allosterically activates the human high affinity choline transporter. hit rate 0.49% among 310,000. CHT-expressing cells, membrane potential dye, choline EC20; hits give high values; LV-AA mutant CHT in HEK293 cells. B-score at 10 µM. Q9GZV3;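 active = initial fluorescence not abnormally high and integrated response B-score, plate-corrected, over 3 SD above library mean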
TNAP inh hiacc: inhibitors of human TNAP at high phosphate acceptor concentration. hit rate 0.03% among 200,000. purified TNAP, CDP-star luminescence, 1 M DEA. P05186. inhibition, % at 20 µM;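 active = over 50% inhibition of tissue-nonspecific alkaline phosphatase at 20 µM in the single-dose screen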;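 also: plate controls were DMSO wells for no effect and EDTA-quenched wells as full inhibition for full effect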
TNAP inh no acc: inhibitors of human TNAP without phosphate acceptor; P05186; purified TNAP, CDP-star luminescence, 30 min; inhibition, % at 20 µM; hit rate 0.26% among 200,000;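 active = tissue-nonspecific alkaline phosphatase inhibition above about 50% at 20 µM in the single-dose screen, limit read from the data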;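 also: 0% = DMSO negative control and 100% = EDTA positive control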
CHT inh: inhibits the human high affinity choline transporter | CHT-expressing cells, membrane potential dye, choline response; hits give low values | B-score at 10 µM | hit rate 0.86% among 310,000 | AID 488975;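 active = B-score over 3 SD under the library average, and starting fluorescence ratio not unusually high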;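 also: choline stimulus applied at its EC90 after an EC20 pre-addition; B-score computed on integrated fluorescence ratio after choline addition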
ABCB6 inh CP1: blocks the human ABCB6 transporter | shares compounds with ABCB6 inh MLPCN | K562-ABCB6 porphyrin accumulation, flow cytometry, 1 h; hits give low values | ratio response (% of DMSO), % at 10 µM | 700 tested, under 10 active;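 active = repeat-averaged ratio response below 75% of DMSO, the collection mean minus 3 SD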;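 also: median porphyrin fluorescence at 575 nm with 488 nm excitation from mitochondria; lower ratio means less porphyrin signal so ABCB6 inhibition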
* marks the source's active call; other numbers are inactive results; i = inactive; . = no result given. Most compounds without a hit are left out; they make up all but 1.4% or so of the library.

SMILES	TNAP act hiacc	ABCB6 inh MLPCN	CHT allo act	TNAP inh hiacc	TNAP inh no acc	CHT inh	ABCB6 inh CP1
O=C(NNc1cc(Cl)cc(Cl)c1)C1CCC1	.	97	i	.	.	i	.
COc1cccc(/C=N/NC(=O)c2cnccn2)c1	1	93	i	-1	-2	i	.
O=C(C1CCN(S(=O)(=O)c2c(Cl)cccc2Cl)CC1)N1CCCCCCC1	.	72*	i	.	.	i	99
COc1ccc(NC(=O)c2ccccc2NC(=O)CSc2ccc(C)cc2)cc1	1	58*	i	-2	-36	i	101
COc1cc(C)ccc1OCc1cc(C(=O)NCCN2CCOCC2)no1	.	106	i	.	.	i	.
CC(C)CCNC(=O)CCc1nnc2ccc(N3CCC(C)CC3)nn12	.	97	i	.	.	i	100
Cc1nc2c(C(=O)NCCC(C)C)c[nH]n2c(=O)c1Cc1ccccc1F	1.1	102	i	-6	0	i	100
COC(=O)C(NC(=O)CCc1nnc2ccc(N3CCC(C)CC3)nn12)C(C)C (configuration not stated)	.	97	i	.	.	i	117
O=c1cc(CO)oc(CN2CCN(c3ccccc3)CC2)c1O	1	73*	i	3	-4	i	101
O=C(NCCO)C1(c2ccccc2)CCCC1	1	101	i	-1	-8	i	.
C[n+]1ccccc1/C=C/c1c(F)cccc1F	.	91	i	.	.	i	.
CCOC(=O)c1c(NC(=O)CCN2C(=O)c3ccccc3C2=O)sc(C(=O)OC(C)C)c1C	1	70*	i	3	4	i	99
O=C(NCCc1csc(-c2cccnc2)n1)c1ccc(Cl)cc1	1.1	74*	i	-6	-6	i	101
Cc1cc(C)cc(CC(=O)N2CCC2(C)C(=O)NS(=O)(=O)c2ccc(C#N)cc2)c1 (configuration not stated)	.	93	.	.	.	.	103
NC(N)=Nc1nc(CSCC/C(N)=N/S(N)(=O)=O)cs1	1	72*	i	5	-3	i	97
OCCOCCn1c(CCNc2nc(-c3ccc(F)cc3)cs2)nc2cc(C(F)(F)F)ccc21	.	73*	i	.	.	i	100
O=C(NCc1cc([N+](=O)[O-])ccc1O)c1cccc(NS(=O)(=O)c2ccccc2)c1	.	97	i	.	.	i	.
COC(=O)[C@@H](NC(=O)Nc1ccc(S(N)(=O)=O)cc1)C(C)C	1	71*	i	2	-2	i	103
O=C(c1ccc2c(c1)OCO2)N(Cc1ccco1)C1(C(=O)NC2CCCCC2)CCCCC1	1	99	i	-1	-3	i	.
CCCCn1ccnc1C(=O)c1cccc(S(=O)(=O)N2CC(C)CC(C)C2)c1 (configuration not stated)	1	74*	i	1	-11	i	97
COc1ccc(S(=O)(=O)NC(=O)C2(C)CCN2C(=O)Cc2ccccc2Cl)cc1 (configuration not stated)	.	95	.	.	.	.	102
CC1(C(=O)NS(=O)(=O)c2ccccc2)CCN1C(=O)CCc1ccc(Cl)cc1Cl (configuration not stated)	.	96	.	.	.	.	98
COC(=O)COc1cccc(NC(=O)c2ccccc2)c1	1.1	74*	i	-6	-7	i	100
O=C(CSc1nnc(-c2ccc(F)cc2)o1)Nc1ccc(S(=O)(=O)N2CCCCCC2)cc1	1	31*	i	-4	-16	i	98
O=[N+]([O-])c1cc(Cl)ccc1-c1nc(-c2ccncc2)no1	1	101	i	2	-8	i	.
SMILES	TNAP act hiacc	ABCB6 inh MLPCN	CHT allo act	TNAP inh hiacc	TNAP inh no acc	CHT inh	ABCB6 inh CP1
CSc1nc(-c2ccc(Cl)cc2)nn1C(=O)c1ccccc1	1	98	i	1	43	i	.
CCN1CCN(S(=O)(=O)c2c(C)[nH]c(C)c2C(=O)N2CCCCC2)CC1	.	97	i	.	.	i	.
Cc1cccc(CS(=O)(=O)c2ncc(Cl)c(C(=O)Nc3c(C)cccc3C)n2)c1	.	100	i	.	.	i	94
Nc1c(Cl)c(Cl)nc(C(=O)OCC(=O)N2CCCC2=O)c1Cl	.	104	i	.	.	i	.
CC1CCN(c2ccc3nnc(CCC(=O)N4CCCCC4)n3n2)CC1	.	98	i	.	.	i	100
Cc1ccc(C(C(=O)NC2CCCCC2)N(C(=O)CCCC(=O)Nc2ccccn2)c2ccc3c(c2)OCCO3)cc1 (configuration not stated)	1	93	i	-1	-9	i	.
Cc1ccc(F)cc1NC(=O)C1CC(=O)N(CCc2ccccc2)C1 (configuration not stated)	1	94	i	0	-1	i	.
COc1cccc(-c2nnc(SCC3CNC(=O)O3)n2-c2ccc(Cl)cc2)c1 (configuration not stated)	0.9	67*	i	7	-6	i	99
O=C(CSc1nc(=O)n2ccccc2n1)NC1CCCCC1	.	109	i	.	.	i	.
COc1ccccc1Oc1nc2c(c(=O)n(Cc3ccccc3F)c(=O)n2C)n1C	1	74*	i	-4	-9	i	98
Cc1cc(C)cc(CC(=O)N2CCC2(C)C(=O)NS(=O)(=O)c2cccc(OC(F)F)c2)c1 (configuration not stated)	.	95	.	.	.	.	99
O=C(CSc1ccc(S(=O)(=O)N2CCCC2)cn1)Nc1ccc([N+](=O)[O-])cc1C(F)(F)F	.	97	.	.	.	.	.
O=C(CCc1ccc(S(=O)(=O)N2CCOCC2)cc1)Oc1ccccc1	1	62*	i	1	-4	i	98
O/N=C/c1cc(Br)ccc1OCc1ccc(F)cc1	.	90	i	.	.	i	.
O=[N+]([O-])c1ccc(C2Oc3ccccc3C3CC(c4ccccc4)=NN32)s1 (configuration not stated)	0.9	.	i	7	-8	i	.
Cc1ccc(C(=O)NCC(c2ccco2)N2CCc3ccccc3C2)cc1 (configuration not stated)	.	95	i	.	.	i	.
CCN1CCN(C(c2cccs2)C(C)NS(=O)(=O)c2ccc(C)cc2)CC1 (configuration not stated)	1	102	i	1	-7	i	.
CC(C)(C)c1ccc(OCC(=O)O)cc1	1	104	i	1	-7	i	.
O=C(c1ccc2c(c1)N(Cc1ccccc1F)C(=O)c1ccccc1S2(=O)=O)N1CCCC1	.	101	i	.	.	i	.
